Test results reported in ChEMBL document CHEMBL2401708, “Superior anticancer activity of halogenated chalcones and flavonols over the natural flavonol quercetin” (Eur J Med Chem, 2013).
The source made the active and inactive calls. No cut-off for these calls is given here.

Legend:
HCT-116 [1] = test: Cytotoxicity against human HCT116 cells assessed as cell viability at 15 uM after 48 hrs by MTT assay relative to control; type: functional; conditions: HCT-116, 48 h, read-out: Activity
Method in brief: (§1)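 HCT116 cells seeded in 24-well plates two days prior, treated 48 h in fresh complete medium (DMSO ≤0.5% v/v; DMSO-only control); MTT 0.5 mg/ml final added for last hour, formazan dissolved in DMSO:ethanol 50:50, A570 minus A690; viability as % of control; IC50 from 2.5–20 range dose-response; mean ± SEM of 4 independent experiments.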

HCT-116 [2] = test: Cytotoxicity against human HCT116 cells assessed as cell viability at 10 uM after 48 hrs by MTT assay relative to control; type: functional; conditions: HCT-116, 48 h, read-out: Activity; method in brief: as §1
HCT-116 [3] = test: Cytotoxicity against human HCT116 cells assessed as cell viability after 48 hrs by MTT assay; type: functional, cell-based; conditions: HCT-116, 48 h; method in brief: as §1
HCT-116 [4] = test: Cell cycle arrest in human HCT116 cells assessed as accumulation at sub-G1 phase at 10 to 15 uM after 48 hrs by flow cytometry analysis; type: functional, cell-based
Method in brief: (§2)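 HCT116 cells (RPMI 1640, 6% FBS, 37 °C, 5% CO2) seeded two days ahead, exposed 48 h; floating plus attached cells collected by trypsinization, fixed in 70% ethanol at 4 °C 15 min, stained with PI/RNase A at 37 °C 15 min; ≥40 000 single cells counted by flow cytometry; phases fitted by Watson Pragmatic model; 3 independent experiments.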

HCT-116 [5] = test: Induction of morphological changes in human HCT116 cells assessed as floating cells at 15 to 100 uM after 48 hrs by microscopic analysis; type: functional, cell-based
HCT-116 [6] = test: Cell cycle arrest in human HCT116 cells assessed as accumulation at S and G2/M phase at 10 to 15 uM after 48 hrs by flow cytometry analysis; type: functional, cell-based; method in brief: as §2
HCT-116 [7] = test: Induction of apoptosis in human HCT116 cells assessed as cleavage of PARP1 at 10 to 15 uM after 48 hrs by Western blot analysis; type: functional, cell-based
Method in brief: (§3)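 Cells seeded two days before 48 h exposure; floating and attached cells harvested, lysed in ice-cold RIPA with PMSF, phosphatase and protease inhibitors; 20 µg protein by SDS-PAGE, PVDF transfer, milk blocking, primary antibody (p53 DO-1, p27 C-19, PARP-1 F-2) overnight, HRP secondary, chemiluminescence; band intensity quantified, β-actin loading control.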

HCT-116 [8] = test: Induction of apoptosis in human HCT116 cells assessed as nuclear condensation after 48 hrs by fluorescence microscopic analysis; type: functional, cell-based
Method in brief: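 After 48 h exposure, floating and attached cells harvested, fixed in 4% paraformaldehyde 15 min at room temperature, cytospun onto polylysine slides, Hoechst-stained; apoptotic fraction = condensed nuclei over total nuclei, >500 cells per slide counted by fluorescence microscopy; mean ± SEM of ≥3 independent experiments.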

HCT-116 [9] = test: Cell cycle arrest in human HCT116 cells assessed as accumulation at S and G2/M phase at IC50 after 48 hrs by flow cytometry analysis; type: functional, cell-based; method in brief: as §2
HCT-116 [10] = test: Cell cycle arrest in human HCT116 cells assessed as accumulation at S and G2/M phase at 15 uM after 48 hrs by flow cytometry analysis; type: functional, cell-based; method in brief: as §2
HCT-116 [11] = test: Induction of apoptosis in human HCT116 cells assessed as cleavage of PARP1 at 5 to 10 uM after 48 hrs by Western blot analysis; type: functional, cell-based; method in brief: as §3
HCT-116 [12] = test: Cell cycle arrest in human HCT116 cells assessed as accumulation at sub-G1 phase at 5 to 10 uM after 48 hrs by flow cytometry analysis; type: functional, cell-based; method in brief: as §2
HCT-116 [13] = test: Cell cycle arrest in human HCT116 cells assessed as increase of p27 expression at 5 to 10 uM after 48 hrs by Western blot analysis; type: functional, cell-based; method in brief: as §3
HCT-116 [14] = test: Cell cycle arrest in human HCT116 cells assessed as accumulation at S and G2/M phase at 5 to 10 uM after 48 hrs by flow cytometry analysis; type: functional, cell-based; method in brief: as §2
HCT-116 [15] = test: Cell cycle arrest in human HCT116 cells assessed as increase of p53 expression at 5 to 10 uM after 48 hrs by Western blot analysis; type: functional, cell-based; method in brief: as §3
HCT-116 [16] = test: Induction of morphological changes in human HCT116 cells assessed as floating cells at 10 to 100 uM after 48 hrs by microscopic analysis; type: functional, cell-based
HCT-116 [17] = test: Cytotoxicity against human HCT116 cells assessed as cell viability at 30 uM after 48 hrs by MTT assay relative to control; type: functional; conditions: HCT-116, 48 h, read-out: Activity
Method in brief: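 HCT116 cells grown in RPMI 1640 with 6% FBS, 0.1 mM sodium pyruvate and 10 mM HEPES at 37 °C in 5% CO2, seeded at 70 000 cells/mL two days before treatment. Exposure 48 h in fresh complete medium, DMSO ≤0.5% (v/v), DMSO-only controls. MTT (0.5 mg/ml final) added for the last hour, formazan dissolved in DMSO:ethanol 50:50, A570 minus A690. Viability given as % of control; mean ± SEM of 4 independent experiments; Student's t-test.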

Structure (SMILES): O=c1c(O)c(-c2ccccc2)oc2ccccc12 [FLAVONOL]
- viability at 15 µM (HCT-116 [1]): 64.6%

Structure (SMILES): O=c1c(O)c(-c2cccc(Cl)c2)oc2ccccc12
- viability at 10 µM (HCT-116 [2]): 43.8%
- viability at 15 µM (HCT-116 [1]): 32.9%
- IC50 (HCT-116 [3]): 8.1 µM

Structure (SMILES): COc1ccccc1-c1oc2ccccc2c(=O)c1O
- viability at 15 µM (HCT-116 [1]): 89.1%

Structure (SMILES): COc1cc(/C=C/C(=O)c2ccccc2O)cc(OC)c1OC
- viability at 15 µM (HCT-116 [1]): 83.7%

Structure (SMILES): Cc1ccc(/C=C/C(=O)c2ccccc2O)cc1
- viability at 15 µM (HCT-116 [1]): 89.1%

Structure (SMILES): COc1cccc(-c2oc3ccccc3c(=O)c2O)c1
- viability at 15 µM (HCT-116 [1]): 39.5%

Structure (SMILES): COc1ccc(-c2oc3ccccc3c(=O)c2O)cc1OC [3-HYDROXY-3',4'-DIMETHOXYFLAVONE]
- viability at 15 µM (HCT-116 [1]): 78.1%

Structure (SMILES): Cc1cccc(-c2oc3ccccc3c(=O)c2O)c1
- viability at 15 µM (HCT-116 [1]): 38.7%

Structure (SMILES): O=C(/C=C/c1cccc(Br)c1)c1ccccc1O
- viability at 10 µM (HCT-116 [2]): 48.4%
- Activity (HCT-116 [4]): Active
- viability at 15 µM (HCT-116 [1]): 29.6%
- Activity (HCT-116 [5]): Active
- Activity (HCT-116 [6]): Active
- IC50 (HCT-116 [3]): 10.9 µM
- Activity (HCT-116 [7]): Active
- Activity (HCT-116 [8]): Dose-dependent effect
- Activity (HCT-116 [9]): Active

Structure (SMILES): O=C(/C=C/c1cccc(Cl)c1)c1ccccc1O
- viability at 10 µM (HCT-116 [2]): 75.8%
- viability at 15 µM (HCT-116 [1]): 37.5%
- IC50 (HCT-116 [3]): 13.2 µM

Structure (SMILES): O=C(/C=C/c1ccc(F)cc1)c1ccccc1O
- viability at 10 µM (HCT-116 [2]): 85.2%
- viability at 15 µM (HCT-116 [1]): 74.9%
- IC50 (HCT-116 [3]): 20.5 µM

Structure (SMILES): Cc1ccc(-c2oc3ccccc3c(=O)c2O)cc1
- viability at 15 µM (HCT-116 [1]): 59.3%

Structure (SMILES): COc1ccc(/C=C/C(=O)c2ccccc2O)cc1
- viability at 15 µM (HCT-116 [1]): 89.1%

Structure (SMILES): COc1cc(OC)c(/C=C/C(=O)c2ccccc2O)c(OC)c1
- viability at 15 µM (HCT-116 [1]): 91.1%

Structure (SMILES): O=c1c(O)c(-c2ccc(F)cc2)oc2ccccc12
- viability at 10 µM (HCT-116 [2]): 61.1%
- viability at 15 µM (HCT-116 [1]): 49.2%
- IC50 (HCT-116 [3]): 14.4 µM

Structure (SMILES): COc1cc(-c2oc3ccccc3c(=O)c2O)cc(OC)c1OC
- viability at 15 µM (HCT-116 [1]): 70%

Structure (SMILES): O=C(/C=C/c1ccc(C(F)(F)F)cc1)c1ccccc1O
- viability at 15 µM (HCT-116 [1]): 85.1%
- Activity (HCT-116 [5]): Active
- Activity (HCT-116 [10]): inactive

Structure (SMILES): O=c1c(O)c(-c2ccc(Br)cc2)oc2ccccc12
- viability at 10 µM (HCT-116 [2]): 32.8%
- Activity (HCT-116 [11]): Active
- viability at 15 µM (HCT-116 [1]): 29.2%
- Activity (HCT-116 [12]): Active
- Activity (HCT-116 [13]): Active
- Activity (HCT-116 [14]): Active
- IC50 (HCT-116 [3]): 4.6 µM
- Activity (HCT-116 [15]): Active
- Activity (HCT-116 [8]): Dose-dependent effect
- Activity (HCT-116 [9]): Active
- Activity (HCT-116 [16]): Active

Structure (SMILES): O=c1c(O)c(-c2ccc(Cl)cc2)oc2ccccc12
- viability at 10 µM (HCT-116 [2]): 40.8%
- viability at 15 µM (HCT-116 [1]): 38%
- IC50 (HCT-116 [3]): 6.8 µM

Structure (SMILES): COc1ccc(-c2oc3ccccc3c(=O)c2O)cc1
- viability at 15 µM (HCT-116 [1]): 96%

Structure (SMILES): COc1ccc(OC)c(-c2oc3ccccc3c(=O)c2O)c1
- viability at 15 µM (HCT-116 [1]): 76.6%

Structure (SMILES): COc1cccc(/C=C/C(=O)c2ccccc2O)c1O
- viability at 15 µM (HCT-116 [1]): 84.7%

Structure (SMILES): O=c1c(O)c(-c2cccc(Br)c2)oc2ccccc12
- viability at 10 µM (HCT-116 [2]): 37.6%
- viability at 15 µM (HCT-116 [1]): 29.2%
- IC50 (HCT-116 [3]): 7.5 µM

Structure (SMILES): COc1cccc(/C=C/C(=O)c2ccccc2O)c1
- viability at 15 µM (HCT-116 [1]): 89.6%

Structure (SMILES): O=C(/C=C/c1ccc(Br)cc1)c1ccccc1O
- viability at 10 µM (HCT-116 [2]): 85.5%
- viability at 15 µM (HCT-116 [1]): 68.4%
- IC50 (HCT-116 [3]): 19.1 µM

Structure (SMILES): O=C(/C=C/c1ccccc1)c1ccccc1O [2'-HYDROXYCHALCONE]
- viability at 15 µM (HCT-116 [1]): 91.7%

Structure (SMILES): O=c1c(O)c(-c2ccc(O)c(O)c2)oc2cc(O)cc(O)c12 [QUERCETIN]
- viability at 30 µM (HCT-116 [17]): 59.7%

Structure (SMILES): Cc1cccc(/C=C/C(=O)c2ccccc2O)c1
- viability at 15 µM (HCT-116 [1]): 85.9%

Structure (SMILES): O=C(/C=C/c1ccc(Cl)cc1)c1ccccc1O
- viability at 10 µM (HCT-116 [2]): 84.8%
- viability at 15 µM (HCT-116 [1]): 69.1%
- IC50 (HCT-116 [3]): 20.9 µM

Structure (SMILES): O=c1c(O)c(-c2cccc(F)c2)oc2ccccc12
- viability at 10 µM (HCT-116 [2]): 60.9%
- viability at 15 µM (HCT-116 [1]): 45.9%
- IC50 (HCT-116 [3]): 13 µM

Structure (SMILES): O=C(/C=C/c1cccc(F)c1)c1ccccc1O
- viability at 10 µM (HCT-116 [2]): 90.2%
- viability at 15 µM (HCT-116 [1]): 45.3%
- IC50 (HCT-116 [3]): 14.5 µM
